# Laboratory results: ChEMBL document CHEMBL2169780, “Design and synthesis of neuroprotective methylthiazoles and modification as NO-chimeras for neurodegenerative therapy” (J Med Chem, 2012)
# The source made the active and inactive calls. No cut-off for these calls is given here.
# What was measured:
# [1] = Neuroprotective activity against oxygen-glucose deprivation-induced toxicity in Sprague-Dawley rat primary cortical neurons at 50 uM […] measured after 24 hrs by MTT assay relative to clomethiazole; type: functional, Cerebral cortex neuron
# [2] = Chemical stability of the compound in phosphate buffer at pH 7.4 after 5 days by HPLC-UV analysis; type: physicochemical; conditions: pH 7.4, 120 h
# Summary of the method: (§1)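 10 µM compound plus 10 µM internal standard in 100 mM phosphate buffer, pH 7.4, 2% DMSO final, held at room temperature in the autosampler. Repeated HPLC injections with UV detection at 254 nm and a C18 gradient. Parent-to-standard peak-area ratio divided by the time-zero value gives % remaining.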
# Mus musculus = assay: Procognitive activity in C57BL/6 mouse assessed as reversal of scopolamine-induced memory deficit at 4.5 umol/kg, ip administered 10 mins post scopolamine-challenge and 20 mins prior to training measured after 24 hrs by step-through passive avoidance test; type: functional, organism-based
# Summary of the method: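 Male C57BL/6 mice, 8–10 weeks. Scopolamine 1.0 mg/kg i.p. given 30 min before training; drug at 4.5 µmol/kg i.p. given 20 min before training. At 24 h after training, latency to enter the dark compartment was recorded without shock. One-way ANOVA with Bonferroni test.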
# [3] = Half life of the compound in phosphate buffer at pH 7.4 by HPLC-UV analysis; type: physicochemical; summary of the method: as §1
# Hippocampus = assay: Neuroprotective activity against amyloid beta-induced long term potentiation impairment in human APP […] mutant and PS1 M146L mutant transgenic mouse hippocampal slice at 100 uM incubated for 5 mins by field excitatory post-synaptic potential analysis; type: functional, tissue-based
# Summary of the method: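 APP/PS1 (line 6.2) hippocampal slices, 400 µm, kept at 29°C in oxygenated saline. CA1 fEPSPs recorded in stratum radiatum after a 15 min baseline at about 35% of maximal response. Compound at 100 µM perfused 5 min before theta-burst tetanus of the Schaffer collaterals. LTP analysed at 50–80 min by two-way ANOVA.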
# Cerebral cortex neuron [4] = assay: Activation of Gamma-aminobutyric acid type-A receptor in Sprague-Dawley rat primary cortical neurons assessed as inhibition of glutamate-induced cytotoxicity at 50 uM incubated for 1 hr prior to glutamate-challenge measured after 24 hrs by MTT assay in presence of picrotoxin; type: cell-based
# [5] = Drug uptake in C57BL/6 mouse brain at 4.5 umol/kg, ip after 20 mins; type: ADME, organism-based; conditions: read-out: Drug uptake
# Summary of the method: (§2)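 Male C57BL/6 mice, 8–10 weeks, dosed i.p. at 4.5 µmol/kg, four per drug. Brains taken 20 min later and extracted in cold acetonitrile/MeOH (1:1) with internal standard. Parent and metabolite quantified by LC-MS/MS in MRM mode against brain-matrix calibration of 1–100 ng/mL. Mean ± SEM, n=4.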
# Cerebral cortex neuron [6] = assay: Activation of Gamma-aminobutyric acid type-A receptor in Sprague-Dawley rat primary cortical neurons assessed as inhibition of glutamate-induced cytotoxicity at 50 uM […] measured after 24 hrs by MTT assay; type: cell-based
# Brain [7] = assay: Drug uptake in C57BL/6 mouse brain assessed as [1-[beta-(4-Methyl-5-thiazolyl)ethanol]-4-(3-pyridinyl)]-1H-1,2,3-triazole level at 4.5 umol/kg, ip after 20 mins; type: ADME, organism-based; conditions: in vivo; summary of the method: as §2
# [8] = Neuroprotective activity against oxygen-glucose deprivation-induced toxicity in Sprague-Dawley rat primary cortical neurons assessed as increase in cell survival at 50 uM […] measured after 24 hrs by MTT assay relative to vehicle-treated control; type: functional, Cerebral cortex neuron
# Brain [9] = assay: Drug uptake in C57BL/6 mouse brain assessed as beta-Phenyl-4-methyl-5-thiazoleethanol level at 4.5 umol/kg, ip after 20 mins; type: ADME, organism-based; conditions: in vivo; summary of the method: as §2
compound,measurement,setting,value
Cc1ncsc1C(c1ccccc1)n1cc(-c2cccnc2)nn1 (centres undefined),Activity,[1],108%
Cc1ncsc1C(c1ccccc1)n1cc(-c2ccccn2)nn1 (centres undefined),Activity,[1],50.9%
Cc1ncsc1C(CO[N+](=O)[O-])n1nncc1-c1cccnc1 (centres undefined),Stability,[2],Stable
same,Activity,Mus musculus,Active
Cc1ccc2c(c1)c1c(n2CCc2scnc2C)CCN(C)C1,Activity,[1],15.4%
Cc1ncsc1C(OC(=O)C1(CO[N+](=O)[O-])CC1)c1ccccc1 (centres undefined),half-life,[3],0.578 h
Cc1ncsc1CCO,Activity,[1],14.11%
Cc1ncsc1C(c1ccccc1)n1ccnn1 (centres undefined),Activity,[1],58.1%
Cc1ncsc1C(c1ccccc1)n1cc(-c2cncc(O)c2)nn1 (centres undefined),Activity,[1],104%
Cc1ncsc1C(NC(=O)OCC1(CO[N+](=O)[O-])CC1)c1ccccc1 (centres undefined),Activity,Mus musculus,Active
same,half-life,[3],50 h
same,Activity,Hippocampus,inactive
Cc1ncsc1C(O)c1ccc(Cl)cc1 (centres undefined),Activity,[1],25%
Cc1ncsc1C(c1ccccc1)n1cc(-c2ccsc2)nn1 (centres undefined),Activity,[1],62%
Cc1ncsc1C(c1ccccc1)n1cc(-c2ccccc2)nn1 (centres undefined),Activity,[1],57.6%
Cc1ncsc1C(O)Cc1ccc(F)cc1 (centres undefined),Activity,[1],101%
Cc1ncsc1C(CO)c1ccc(F)cc1 (centres undefined),Activity,[1],98.9%
Cc1ncsc1C(CO)c1ccccc1 (centres undefined),Activity,Cerebral cortex neuron [4],inactive
same,concentration at 20 min,[5],32.9 ng/mL
same,Activity,[1],99.6%
same,Activity,Cerebral cortex neuron [6],Active
Cc1ncsc1CCn1cc(-c2cccnc2)nn1,Activity,Cerebral cortex neuron [4],inactive
same,Activity,[1],99.6%
Cc1ncsc1C(OCCOCCO)c1ccccc1 (centres undefined),Activity,Cerebral cortex neuron [4],inactive
same,Activity,[1],114.1%
same,Activity,Cerebral cortex neuron [6],Active
Cc1ncsc1C(c1ccccc1)n1cc(-c2ccncc2)nn1 (centres undefined),Activity,[1],90.2%
Cc1ncsc1C(c1ccccc1)n1cc(-c2cncn2C)nn1 (centres undefined),Activity,[1],93.9%
Cc1ncsc1CCn1ccnn1,Activity,[1],51.5%
NCc1cc(O)no1,Activity,Cerebral cortex neuron [4],inactive
same,Activity,Cerebral cortex neuron [6],Active
Cc1ncsc1C(O)Cc1ccccc1 (centres undefined),Activity,[1],102%
Cc1ncsc1C(CO[N+](=O)[O-])n1cc(-c2cccnc2)nn1 (centres undefined),Stability,[2],Stable
same,Activity,Mus musculus,Active
same,concentration at 20 min,[5],2.1 ng/mL
same,Drug uptake,Brain [7],76.6 ng/mL
Cc1ncsc1C(NC(=O)OCCCCO[N+](=O)[O-])c1ccccc1 (centres undefined),Stability,[2],Stable
same,Activity,Mus musculus,Active
Cc1ncsc1C(O)c1ccccc1 (centres undefined),Activity,[1],94%
Cc1ncsc1C(CO[N+](=O)[O-])c1ccc(F)cc1 (centres undefined),Stability,[2],Stable
same,Activity,Mus musculus,Active
Cc1ncsc1CCCl [CLOMETHIAZOLE],Activity,[8],30%
same,Activity,Hippocampus,inactive
Cc1ncsc1C(c1ccc(F)cc1)n1cc(-c2cccnc2)nn1 (centres undefined),Activity,[1],87.2%
Cc1ncsc1C(CO)n1cc(-c2cccnc2)nn1 (centres undefined),Activity,Cerebral cortex neuron [4],inactive
same,concentration at 20 min,[5],56.4 ng/mL
same,Activity,[1],107.3%
same,Activity,Cerebral cortex neuron [6],Active
Cc1ncsc1C(Cc1ccccc1)O[N+](=O)[O-] (centres undefined),Stability,[2],Stable
Cc1ncsc1C(CO[N+](=O)[O-])c1ccccc1 (centres undefined),Stability,[2],Stable
same,Activity,Mus musculus,Active
same,concentration at 20 min,[5],9.5 ng/mL
same,Drug uptake,Brain [9],9.5 ng/mL
same,Activity,Hippocampus,Active
Cc1ncsc1C(CO)c1ccc(-c2cccnc2)cc1 (centres undefined),Activity,[1],25%
Cc1ncsc1C(OCCOCCO[N+](=O)[O-])c1ccccc1 (centres undefined),Stability,[2],Stable
same,Activity,Mus musculus,Active
Cc1ncsc1CCn1cc(-c2ccccc2)nn1,Activity,[1],53.9%
Cc1ncsc1C(CO)n1nncc1-c1cccnc1 (centres undefined),Activity,[1],92.9%
Cc1ncsc1C(O)c1ccc(F)cc1 (centres undefined),Activity,[1],36.8%
COC(c1ccccc1)c1scnc1C (centres undefined),Activity,[1],110.2%
Cc1ncsc1C(c1ccccc1)n1cc(Cc2ccccc2)nn1 (centres undefined),Activity,[1],88.3%
Cc1ncsc1C(OC(=O)C1(C)CC1)c1ccccc1 (centres undefined),half-life,[3],6.33 h
Cc1ncsc1C(NC(=O)C1(CO[N+](=O)[O-])CC1)c1ccccc1 (centres undefined),Stability,[2],Stable
